Assays:
[1] = target: T1, Vasopressin V2 receptor (Homo sapiens, UniProt P30518); assay: Ability to displace [3H]arginine vasopressin in cloned human V2 receptor
Outline: (§1)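 Radioligand displacement of 3H-arginine vasopressin from cloned human V1a or V2 receptors. Single-concentration lines are read as percent inhibition at […].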

[2] = target: T2, Vasopressin V1a receptor (Homo sapiens, UniProt P37288); assay: Ability to displace [3H]arginine vasopressin in cloned human V1a receptor; outline: as §1
T2 sequence (P37288 whole entry): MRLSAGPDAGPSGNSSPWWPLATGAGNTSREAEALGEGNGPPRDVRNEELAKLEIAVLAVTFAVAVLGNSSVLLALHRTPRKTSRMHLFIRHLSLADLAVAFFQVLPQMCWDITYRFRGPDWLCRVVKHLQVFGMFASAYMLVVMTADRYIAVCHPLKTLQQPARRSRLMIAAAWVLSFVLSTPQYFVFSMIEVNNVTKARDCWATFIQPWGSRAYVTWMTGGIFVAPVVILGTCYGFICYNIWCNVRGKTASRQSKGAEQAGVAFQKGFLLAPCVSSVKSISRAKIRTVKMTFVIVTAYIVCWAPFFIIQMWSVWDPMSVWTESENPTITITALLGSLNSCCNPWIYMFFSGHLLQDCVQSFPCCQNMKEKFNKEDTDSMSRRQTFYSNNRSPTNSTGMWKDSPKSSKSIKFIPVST

[3] = target: T1, Vasopressin V2 receptor; assay: Inhibition of vasopressin induced cAMP accumulation in human V2 receptor expressing cells; type: functional
Outline: (§2)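 Functional antagonism in cells expressing the human receptor. For V2, inhibition of vasopressin-induced cAMP accumulation. For V1a, inhibition of vasopressin-induced calcium mobilization.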

[4] = target: T2, Vasopressin V1a receptor; assay: Inhibition of vasopressin induced calcium […] in human V1a receptor expressing cells; type: functional; outline: as §2
[5] = system: Rattus norvegicus; assay: Effect on urine volume at a dose of 10 mg/kg in hydrated 10 male rats was determined; type: functional
Outline: (§3)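 Conscious, hydrated male Sprague–Dawley rats dosed orally with test compound in 0.5% hydroxypropyl-methylcellulose vehicle, or with vehicle alone (3–100 mg/kg). Urine collected over 4 h. Urine volume (mL) and osmolality (mOsmol/Kg) reported as mean with error, about 10 animals per group. Significance judged at p<0.05 versus vehicle.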

[6] = system: Rattus norvegicus; assay: Effect on urine volume at a dose of 30 mg/kg in hydrated 10 male rats was determined; type: functional; outline: as §3
[7] = system: Rattus norvegicus; assay: Effect on urine volume at a dose of 3 mg/kg in hydrated 10 male rats was determined; type: functional; outline: as §3
[8] = system: Rattus norvegicus; assay: Effect on urine osmolality at a dose of 100 mg/kg in hydrated 10 male rats was determined; type: functional; outline: as §3
[9] = system: Rattus norvegicus; assay: Effect on urine osmolality at a dose of 10 mg/kg in hydrated 10 male rats was determined; type: functional; outline: as §3
[10] = system: Rattus norvegicus; assay: Effect on urine osmolality at a dose of 30 mg/kg in hydrated 10 male rats was determined; type: functional; outline: as §3
[11] = system: Rattus norvegicus; assay: Effect on urine osmolality at a dose of 3 mg/kg in hydrated 10 male rats was determined; type: functional; outline: as §3
[12] = system: Rattus norvegicus; assay: Effect on urine volume at a dose of 100 mg/kg in hydrated 10 male rats was determined

T1 sequence (P30518 whole entry): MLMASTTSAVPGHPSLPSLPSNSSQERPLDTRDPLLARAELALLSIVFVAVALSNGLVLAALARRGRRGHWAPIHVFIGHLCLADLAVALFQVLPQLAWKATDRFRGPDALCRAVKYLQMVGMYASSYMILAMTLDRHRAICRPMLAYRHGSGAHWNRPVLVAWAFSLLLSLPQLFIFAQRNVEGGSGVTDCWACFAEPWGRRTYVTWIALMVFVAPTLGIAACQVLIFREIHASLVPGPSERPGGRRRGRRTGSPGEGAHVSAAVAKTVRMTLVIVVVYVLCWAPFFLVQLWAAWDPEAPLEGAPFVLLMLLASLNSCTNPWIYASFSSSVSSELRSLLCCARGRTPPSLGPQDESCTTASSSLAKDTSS

Row | SMILES | IC50 [1] | IC50 [2] | IC50 [3] | IC50 [4] | other results
1 | CN(C)CC1CCN(C(=O)c2ccc(NC(=O)c3ccccc3-c3ccccc3)cc2)c2ccccc2S1 (centres undefined) | 430 nM | 1200 nM |  |  | 
2 | O=C(O)CC[C@H]1CCN(C(=O)c2ccc(NC(=O)c3ccccc3-c3ccccc3)cc2)c2ccccc2S1 | 15 nM | 140 nM | 30 nM | 2010 nM | 
3 | O=C(Nc1ccc(C(=O)N2CCC(CCS(=O)(=O)O)Sc3ccccc32)cc1)c1ccccc1-c1ccccc1 (centres undefined) |  | 1150 nM |  |  | 
4 | O=C(Nc1ccc(C(=O)N2CCC(CCF)Sc3ccccc32)cc1)c1ccccc1-c1ccccc1 (centres undefined) | 85 nM | 180 nM |  |  | 
5 | O=C(Nc1ccc(C(=O)N2CCC(CC(F)F)Sc3ccccc32)cc1)c1ccccc1-c1ccccc1 (centres undefined) | 100 nM | 160 nM |  |  | 
6 | O=C(O)CC[C@@H]1CCN(C(=O)c2ccc(NC(=O)c3ccccc3-c3ccccc3)cc2)c2ccccc2S1 | 16 nM | 314 nM | 40 nM | 4630 nM | 
7 | O=C(O)C[C@@H]1CCN(C(=O)c2ccc(NC(=O)c3ccccc3-c3ccccc3)cc2)c2ccccc2S1 | 8 nM | 1140 nM | 30 nM | 1760 nM | Urine volume [5]: 7.3 mL; Urine volume [6]: 15.7 mL; Urine volume [7]: 2.2 mL; Urine osmolality [8]: 177 mOsmol kg-1; Urine osmolality [9]: 299 mOsmol kg-1; Urine osmolality [10]: 161 mOsmol kg-1; Urine osmolality [11]: 529 mOsmol kg-1; Urine volume [12]: 13.8 mL
8 | O=C(Nc1ccc(C(=O)N2CCC(CCO)Sc3ccccc32)cc1)c1ccccc1-c1ccccc1 (centres undefined) | 8 nM | 97 nM | 100 nM | 150 nM | 
9 | O=C(O)CC1CCN(C(=O)c2ccc(NC(=O)c3ccccc3-c3ccccc3)cc2)c2ccccc2S1 (centres undefined) | 7 nM | 729 nM | 40 nM | 740 nM | 
10 | O=C(O)C[C@H]1CCN(C(=O)c2ccc(NC(=O)c3ccccc3-c3ccccc3)cc2)c2ccccc2S1 | 7 nM | 440 nM | 36 nM | 2130 nM | 
